Measurements reported in ChEMBL document CHEMBL1129798, “Analogues of 10-deazaaminopterin and 5-alkyl-5,10-dideazaaminopterin with the 4-substituted 1-naphthoyl group in the place of 4-substituted benzoyl” (J Med Chem, 1996).

How the values were obtained:
HL-60 = test: In vitro cell growth inhibitory activity against HL60 cell line; assay type: functional, cell-based; details: Homo sapiens
L1210 = test: In vitro cell growth inhibitory activity against L1210 cell line; assay type: functional, cell-based; details: Mus musculus
Mus musculus [1] = test: Compound was compared with MTX for in vivo activity against mammary adenocarcinoma E0771 infected mice at a dose of 24 mg/kg; T/C Treated to Control; assay type: functional
Outline: (§1)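 E0771 mammary adenocarcinoma carried in mice, five mice per test group, with an untreated control group. Dosage is given in mg/kg. Average body weight change (g) and average tumor volume (mm3) were recorded at day 10. T/C is expressed relative to the control group.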

Mus musculus [2] = test: Compound was compared with MTX for in vivo activity against mammary adenocarcinoma E0771 infected mice at a dose of 48 mg/kg; T/C Treated to Control; assay type: functional; outline: as §1
CCRF S-180 = test: In vitro cell growth inhibitory activity against S180 cell line; assay type: functional, cell-based; details: Mus musculus

Row | Structure (SMILES) | IC50 (HL-60) | IC50 (L1210) | T/C (Mus musculus [1]) | T/C (Mus musculus [2]) | IC50 (CCRF S-180)
1 | Nc1nc(N)c2nc(CCc3ccc(C(=O)NC(CCC(=O)O)C(=O)O)c4ccccc34)cnc2n1 (stereo unspecified) | 1.1 nM | 1.5 nM | 96% | 52% | 1.7 nM
2 | Cc1c(CCc2ccc(C(=O)NC(CCC(=O)O)C(=O)O)c3ccccc23)cnc2nc(N)nc(N)c12 (stereo unspecified) | 9.4 nM | 8.8 nM |  |  | 29 nM
3 | CCc1c(CCc2ccc(C(=O)NC(CCC(=O)O)C(=O)O)c3ccccc23)cnc2nc(N)nc(N)c12 (stereo unspecified) | 9.8 nM | 9 nM |  |  | 29 nM
